Measurements from ChEMBL document CHEMBL4376872, “Scaffold Hopping of Natural Product Evodiamine: Discovery of a Novel Antitumor Scaffold with Excellent Potency against Colon Cancer” (J Med Chem, 2020).
Active and inactive are the calls of the source. The calls are words filed in the database; no cut-off is given here.

What was measured:
Homo sapiens = species on record: Homo sapiens; experiment: Inhibition of PDE4A1A (unknown origin) using FAM-cAMP as substrate at 5 uM incubated for 1 hr by fluorescence polarization assay relative to control
HCT-116 [1] = experiment: Cell cycle arrest in human HCT116 cells assessed as accumulation in S phase at 12 nM incubated for 24 hrs by propidium iodide staining based flow cytometry (reference value: 42.31 %); format: functional
[2] = biological target: Matrix metalloproteinase-9 (Homo sapiens) (UniProt P14780); experiment: Inhibition of MMP9 (unknown origin) using Mca-PLGLDpaAR as substrate at 5 uM preincubated with enzyme for 2 hrs followed by incubation with substrate for 15 mins by fluorescence based analysis relative to control
HCT-116 [3] = experiment: Cell cycle arrest in human HCT116 cells assessed as accumulation in G1 phase at 4 nM incubated for 24 hrs by propidium iodide staining based flow cytometry (reference value: 45.18 %); format: functional
[4] = biological target: PI3-kinase p110-alpha/p85-alpha (Homo sapiens) (UniProt P27986+P42336); experiment: Inhibition of PI3K p110alpha/p85alpha (unknown origin) using PI3K lipid as substrate at 5 uM incubated for 40 mins in presence of 2.5 uM ATP by kinase-Glo luminescence assay relative to control; format: protein-complex assay
[5] = biological target: T1, DNA topoisomerase 1 (Escherichia coli (strain K12)) (UniProt P06612); experiment: Poison activity at Escherichia coli Top1 assessed as increase in […] band intensity at 12.5 to 100 uM using supercoiled pUC19 plasmid DNA as substrate incubated for 30 mins by agarose gel electrophoresis analysis
T1 sequence (whole entry): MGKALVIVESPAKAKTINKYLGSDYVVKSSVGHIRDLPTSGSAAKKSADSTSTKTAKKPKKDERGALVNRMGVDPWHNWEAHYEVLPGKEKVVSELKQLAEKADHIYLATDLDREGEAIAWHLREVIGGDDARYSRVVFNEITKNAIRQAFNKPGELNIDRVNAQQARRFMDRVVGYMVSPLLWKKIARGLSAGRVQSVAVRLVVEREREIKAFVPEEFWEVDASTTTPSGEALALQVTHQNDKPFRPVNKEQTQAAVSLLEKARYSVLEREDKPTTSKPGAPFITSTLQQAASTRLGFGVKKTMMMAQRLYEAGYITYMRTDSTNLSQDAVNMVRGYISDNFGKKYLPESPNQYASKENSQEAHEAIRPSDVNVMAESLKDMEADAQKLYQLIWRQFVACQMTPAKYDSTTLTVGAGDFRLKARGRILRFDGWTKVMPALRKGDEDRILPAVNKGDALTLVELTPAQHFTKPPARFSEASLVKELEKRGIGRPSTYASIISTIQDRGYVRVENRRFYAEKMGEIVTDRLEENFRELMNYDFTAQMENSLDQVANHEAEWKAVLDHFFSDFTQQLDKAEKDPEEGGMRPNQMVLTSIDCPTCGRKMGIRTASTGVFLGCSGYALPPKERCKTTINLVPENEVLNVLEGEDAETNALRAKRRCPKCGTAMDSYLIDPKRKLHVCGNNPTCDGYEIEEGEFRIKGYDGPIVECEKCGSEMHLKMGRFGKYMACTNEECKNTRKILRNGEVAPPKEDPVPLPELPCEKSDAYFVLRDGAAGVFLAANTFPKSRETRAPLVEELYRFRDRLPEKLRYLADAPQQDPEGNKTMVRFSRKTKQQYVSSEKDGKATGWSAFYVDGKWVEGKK
Outline: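 Supercoiled pUC19 plasmid DNA was incubated with Top1 plus compound at 100, 50, 25 and 12.5 μM. Controls were DNA alone, DNA + Top1, and DNA + Top1 + CPT (100 μM). Products were resolved as gel lanes.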

[6] = biological target: 3',5'-cyclic-AMP phosphodiesterase 4A (Homo sapiens) (UniProt P27815); experiment: Inhibition of PDE4A4 (unknown origin) using FAM-cAMP as substrate at 5 uM incubated for 1 hr by fluorescence polarization assay relative to control
HCT-116 [7] = experiment: Antitumor activity against human HCT116 cells xenografted in mouse assessed as reduction in tumor growth at 4 mg/kg, ip bid for 21 days administration starting from 10 days after tumor cell implantation measured every 2 or 4 days till the end of the treatment period relative to control; format: functional; conditions: HCT-116, ip, read-out: TGI
Outline: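 HCT116 xenografts in nude mice; intraperitoneal dosing on 21 consecutive days; tumour growth inhibition (TGI) versus untreated control, with body weight recorded. n = 6 mice per group; mean ± SEM; significance by Student's t test versus control.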

[8] = Toxicity in mouse xenografted with human HCT116 cells assessed as reduction in body weight at 4 mg/kg, ip bid for 21 days administration starting from 10 days after tumor cell implantation measured every 2 or 4 days till the end of the treatment period; format: organism-based; conditions: in vivo
Outline: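 Nude mice bearing HCT116 xenografts were given intraperitoneal doses on 21 consecutive days, with n = 6 per group including an untreated control group. Body weight was recorded to assess toxicity. Data are mean ± SEM, compared with the control group by Student's t test.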

[9] = biological target: T1, DNA topoisomerase 1 (Escherichia coli (strain K12)); experiment: Inhibition of Escherichia coli Top1 assessed as decrease in relaxation of supercoiled pBR322 plasmid DNA at 100 uM using supercoiled pBR322 plasmid DNA as substrate incubated for 15 mins by agarose gel electrophoresis analysis
HCT-116 [10] = experiment: Induction of apoptosis in human HCT116 cells incubated for 24 hrs by annexin V-FITC and propidium iodide staining based flow cytometry; format: functional, cell-based
[11] = biological target: Serine/threonine-protein kinase PLK1 (Homo sapiens) (UniProt P53350); experiment: Inhibition of PLK1 (unknown origin) using PLK1 peptide as substrate at 5 uM incubated for 40 mins in presence of 10 uM ATP by kiase-Glo luminescence assay relative to control
MDA-MB-435 = experiment: Antiproliferative activity against human MDA-MB-435 cells assessed as reduction in cell viability incubated for 72 hrs by CCK8 assay; format: functional, cell-based; conditions: MDA-MB-435, 72 h
[12] = biological target: N-lysine methyltransferase KMT5A (Homo sapiens) (UniProt Q9NQR1); experiment: Inhibition of SET8 (unknown origin) using plate-coated histone as substrate at 5 uM incubated for 90 mins in presence of 10 uM SAM by AlphaScreen assay relative to control
HCT-116 [13] = experiment: Cell cycle arrest in human HCT116 cells assessed as accumulation in G1 phase at 36 nM incubated for 24 hrs by propidium iodide staining based flow cytometry (reference value: 45.18 %); format: functional
[14] = biological target: Protein mono-ADP-ribosyltransferase PARP15 (Homo sapiens) (UniProt Q460N3); experiment: Inhibition of PARP15 (unknown origin) using biotin-NAD+, NAD+ and sIDNA as substrate at 5 uM incubated for 1 hr by ELISA relative to control
[15] = biological target: Focal adhesion kinase 1 (Homo sapiens) (UniProt Q05397); experiment: Inhibition of FAK (unknown origin) using poly (Glu, Tyr) as substrate at 5 uM incubated for 40 mins in presence of 10 uM ATP by kiase-Glo luminescence assay relative to control
[16] = biological target: cAMP-dependent protein kinase catalytic subunit alpha (Homo sapiens) (UniProt P17612); experiment: Inhibition of PKAC-alpha (unknown origin) using CREBtide as substrate at 5 uM incubated for 40 mins in presence of 10 uM ATP by kiase-Glo luminescence assay relative to control

Chain of 3',5'-cyclic-AMP phosphodiesterase 4A (Homo sapiens) (P27815 whole entry): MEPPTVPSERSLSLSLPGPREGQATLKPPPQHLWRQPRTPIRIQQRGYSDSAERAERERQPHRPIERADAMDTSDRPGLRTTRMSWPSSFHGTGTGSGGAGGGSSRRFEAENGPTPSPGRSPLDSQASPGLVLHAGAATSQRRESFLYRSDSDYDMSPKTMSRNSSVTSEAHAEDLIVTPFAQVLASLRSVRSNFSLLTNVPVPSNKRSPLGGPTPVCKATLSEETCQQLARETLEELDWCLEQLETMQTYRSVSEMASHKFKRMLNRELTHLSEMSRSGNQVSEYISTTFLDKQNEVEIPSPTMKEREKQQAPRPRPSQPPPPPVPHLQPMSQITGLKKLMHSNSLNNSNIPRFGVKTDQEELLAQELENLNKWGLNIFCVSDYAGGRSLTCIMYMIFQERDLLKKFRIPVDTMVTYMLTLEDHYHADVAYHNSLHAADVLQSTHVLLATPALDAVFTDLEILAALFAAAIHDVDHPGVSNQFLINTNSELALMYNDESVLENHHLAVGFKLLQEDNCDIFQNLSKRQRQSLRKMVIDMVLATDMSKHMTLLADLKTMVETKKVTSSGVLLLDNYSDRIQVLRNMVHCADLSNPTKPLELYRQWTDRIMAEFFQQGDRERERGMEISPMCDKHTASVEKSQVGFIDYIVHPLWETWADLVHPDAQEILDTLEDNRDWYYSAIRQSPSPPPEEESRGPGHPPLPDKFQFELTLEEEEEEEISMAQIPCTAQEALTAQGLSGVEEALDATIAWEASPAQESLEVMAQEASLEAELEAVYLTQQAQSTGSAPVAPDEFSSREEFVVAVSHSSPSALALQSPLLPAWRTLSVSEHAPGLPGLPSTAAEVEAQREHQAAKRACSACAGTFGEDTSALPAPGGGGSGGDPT
Chain of Matrix metalloproteinase-9 (Homo sapiens) (P14780 whole entry): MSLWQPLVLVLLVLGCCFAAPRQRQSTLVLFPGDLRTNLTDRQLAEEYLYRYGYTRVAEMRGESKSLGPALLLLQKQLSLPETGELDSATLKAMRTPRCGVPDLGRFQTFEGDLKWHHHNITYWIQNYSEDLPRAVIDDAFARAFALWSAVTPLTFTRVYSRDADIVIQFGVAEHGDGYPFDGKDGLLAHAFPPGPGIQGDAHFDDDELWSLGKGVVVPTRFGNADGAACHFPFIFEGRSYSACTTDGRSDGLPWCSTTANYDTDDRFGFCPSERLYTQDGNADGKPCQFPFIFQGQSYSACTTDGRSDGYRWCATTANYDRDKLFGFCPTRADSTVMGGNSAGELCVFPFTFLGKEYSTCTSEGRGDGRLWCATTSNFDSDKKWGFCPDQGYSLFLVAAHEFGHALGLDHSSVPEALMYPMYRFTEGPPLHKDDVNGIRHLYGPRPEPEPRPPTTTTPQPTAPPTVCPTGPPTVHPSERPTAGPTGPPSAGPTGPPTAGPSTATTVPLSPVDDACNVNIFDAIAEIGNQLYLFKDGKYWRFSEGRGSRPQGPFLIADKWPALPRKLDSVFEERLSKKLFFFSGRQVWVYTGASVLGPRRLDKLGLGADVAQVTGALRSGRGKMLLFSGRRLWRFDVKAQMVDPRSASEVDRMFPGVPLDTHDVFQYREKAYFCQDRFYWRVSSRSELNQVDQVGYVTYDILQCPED
Chain of Protein mono-ADP-ribosyltransferase PARP15 (Homo sapiens) (Q460N3 whole entry): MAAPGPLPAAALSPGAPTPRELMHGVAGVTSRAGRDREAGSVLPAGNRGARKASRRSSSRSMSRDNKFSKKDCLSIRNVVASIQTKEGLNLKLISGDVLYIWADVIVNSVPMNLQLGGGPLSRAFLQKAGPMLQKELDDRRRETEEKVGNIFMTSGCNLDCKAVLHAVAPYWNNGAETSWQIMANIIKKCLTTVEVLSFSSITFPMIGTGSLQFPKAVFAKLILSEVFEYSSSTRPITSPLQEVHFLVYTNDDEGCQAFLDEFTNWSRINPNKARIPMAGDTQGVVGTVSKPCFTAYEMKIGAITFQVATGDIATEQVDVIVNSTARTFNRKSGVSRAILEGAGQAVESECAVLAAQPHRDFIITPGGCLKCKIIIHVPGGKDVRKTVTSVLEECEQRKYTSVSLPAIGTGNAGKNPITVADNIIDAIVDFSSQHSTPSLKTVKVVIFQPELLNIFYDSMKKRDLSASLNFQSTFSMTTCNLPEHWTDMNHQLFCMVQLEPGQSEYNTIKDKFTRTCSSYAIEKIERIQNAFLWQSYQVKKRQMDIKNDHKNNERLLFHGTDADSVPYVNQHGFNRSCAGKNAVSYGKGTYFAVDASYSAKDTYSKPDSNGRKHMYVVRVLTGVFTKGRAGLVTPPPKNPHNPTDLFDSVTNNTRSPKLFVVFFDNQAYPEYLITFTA
Chain of Serine/threonine-protein kinase PLK1 (Homo sapiens) (P53350 whole entry): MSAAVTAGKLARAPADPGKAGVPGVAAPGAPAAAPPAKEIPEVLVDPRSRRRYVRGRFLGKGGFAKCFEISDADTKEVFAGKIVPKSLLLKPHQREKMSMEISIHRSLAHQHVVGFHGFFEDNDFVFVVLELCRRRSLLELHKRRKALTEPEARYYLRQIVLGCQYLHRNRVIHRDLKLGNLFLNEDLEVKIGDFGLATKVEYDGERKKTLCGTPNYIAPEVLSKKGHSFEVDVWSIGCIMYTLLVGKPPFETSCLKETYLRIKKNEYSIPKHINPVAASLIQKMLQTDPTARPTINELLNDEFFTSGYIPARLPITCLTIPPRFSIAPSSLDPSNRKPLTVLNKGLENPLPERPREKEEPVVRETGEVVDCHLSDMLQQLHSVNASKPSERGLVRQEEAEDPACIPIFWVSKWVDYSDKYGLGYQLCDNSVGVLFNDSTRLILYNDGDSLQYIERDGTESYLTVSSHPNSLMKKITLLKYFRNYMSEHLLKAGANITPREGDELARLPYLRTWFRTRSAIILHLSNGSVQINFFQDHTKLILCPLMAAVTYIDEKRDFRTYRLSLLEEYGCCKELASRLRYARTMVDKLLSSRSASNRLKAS
Chain of N-lysine methyltransferase KMT5A (Homo sapiens) (Q9NQR1 whole entry): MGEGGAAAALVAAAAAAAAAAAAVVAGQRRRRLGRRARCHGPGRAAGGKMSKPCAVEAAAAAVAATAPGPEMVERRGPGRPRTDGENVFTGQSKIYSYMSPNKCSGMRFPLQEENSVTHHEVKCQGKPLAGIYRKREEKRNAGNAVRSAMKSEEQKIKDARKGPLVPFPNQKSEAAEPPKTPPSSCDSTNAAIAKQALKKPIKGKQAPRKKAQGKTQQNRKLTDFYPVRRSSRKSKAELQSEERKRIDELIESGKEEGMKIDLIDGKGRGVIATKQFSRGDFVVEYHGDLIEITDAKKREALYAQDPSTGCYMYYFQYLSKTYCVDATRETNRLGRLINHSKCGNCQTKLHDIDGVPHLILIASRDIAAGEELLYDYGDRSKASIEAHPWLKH
Chain of Focal adhesion kinase 1 (Homo sapiens) (Q05397 2-1052 limits assumed): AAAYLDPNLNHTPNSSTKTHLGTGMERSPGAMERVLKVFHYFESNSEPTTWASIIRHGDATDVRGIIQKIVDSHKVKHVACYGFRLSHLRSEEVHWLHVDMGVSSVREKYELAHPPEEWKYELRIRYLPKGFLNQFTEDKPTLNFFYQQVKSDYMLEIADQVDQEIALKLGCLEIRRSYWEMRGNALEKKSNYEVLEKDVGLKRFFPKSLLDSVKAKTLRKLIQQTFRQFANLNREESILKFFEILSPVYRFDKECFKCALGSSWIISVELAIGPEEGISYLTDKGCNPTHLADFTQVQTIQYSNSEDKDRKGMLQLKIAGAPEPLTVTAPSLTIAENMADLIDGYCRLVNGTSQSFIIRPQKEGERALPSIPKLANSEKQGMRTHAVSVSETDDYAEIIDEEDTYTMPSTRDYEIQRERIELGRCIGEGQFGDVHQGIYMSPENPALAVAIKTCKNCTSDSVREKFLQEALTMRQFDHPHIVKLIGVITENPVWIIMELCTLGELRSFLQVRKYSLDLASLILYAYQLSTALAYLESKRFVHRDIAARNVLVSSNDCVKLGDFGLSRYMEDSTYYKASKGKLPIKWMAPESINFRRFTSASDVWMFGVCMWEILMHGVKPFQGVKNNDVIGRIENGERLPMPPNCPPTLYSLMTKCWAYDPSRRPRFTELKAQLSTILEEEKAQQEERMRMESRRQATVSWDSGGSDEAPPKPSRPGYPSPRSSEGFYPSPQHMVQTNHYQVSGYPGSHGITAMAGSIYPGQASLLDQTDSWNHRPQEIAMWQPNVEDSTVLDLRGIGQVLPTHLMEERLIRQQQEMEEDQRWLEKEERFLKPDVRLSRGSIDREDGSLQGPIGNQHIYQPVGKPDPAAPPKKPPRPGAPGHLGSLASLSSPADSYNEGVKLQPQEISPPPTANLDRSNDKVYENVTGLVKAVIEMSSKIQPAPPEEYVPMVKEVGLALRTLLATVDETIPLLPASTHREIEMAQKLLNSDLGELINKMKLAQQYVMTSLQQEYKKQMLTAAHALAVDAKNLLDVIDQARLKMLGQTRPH

inhibition (Homo sapiens): < 20%
inhibition [2]: < 20%
inhibition [4]: < 20%
inhibition [6]: < 20%
inhibition [9]: Active
inhibition [11]: < 20%
IC50 (MDA-MB-435): 1000 nM
inhibition [12]: < 20%
inhibition [14]: < 20%
inhibition [15]: < 20%
inhibition [16]: < 20%
Compound: COc1ccc2c(c1)cc1n2CCN2C(=O)c3cc(F)ccc3N(C)C12 (stereo not drawn)
Activity (HCT-116 [1]): 40.44%
Activity (HCT-116 [3]): 43.01%
Activity [5]: Active
inhibition in vivo at 4 mg/kg (HCT-116 [7]): 37%
Activity [8]: Non-Toxic
Activity (HCT-116 [10]): Dose-dependent effect
Activity (HCT-116 [13]): 1.02%
